AF4-AF9 inh – MLL-AF4/AF9 protein interaction inhibition; P42568; AlphaScreen, biotin-AF4 peptide binding to FLAG-AF9; 350,000 compounds, 0.47% hits; inhibition, % at 10 µM;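 active = every replicate reaching a set inhibition limit, whatever the replicate mean, cut at about 25% in these data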;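 note: 0% = plate neutral control median and 100% = total signal loss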
FGF22 binding – FGF22 (human) thermal shift binding; activity (Tm shift, normalised), % at 9.99 µM; AID 651658; 340,000 compounds, 1.5% hits; recombinant FGF22 thermal shift, SYPRO orange fluorescence; percent of sucrose octasulfate shift, DMSO zero;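 active = mean Tm shift, scaled 0 neutral to 100 positive control, at about 1.3% or above, every replicate too, limit read from the data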
Target sequence (Q9HCT0 whole entry, looked up): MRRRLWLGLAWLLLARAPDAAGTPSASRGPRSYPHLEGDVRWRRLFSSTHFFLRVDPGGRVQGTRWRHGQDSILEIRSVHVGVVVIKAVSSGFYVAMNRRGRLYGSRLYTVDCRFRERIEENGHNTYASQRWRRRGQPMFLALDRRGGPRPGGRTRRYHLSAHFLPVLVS
FN deposit inh – fibronectin deposition inhibition | AH1F fibroblasts, Alexa488-fibronectin deposition fluorescence, overnight | inhibition, % at 12.6 µM | 350,000 compounds, 0.086% hits | AID 743247;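 active = mean inhibition across replicates of 30% or more, regardless of how many single replicates reach that level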;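 note: positive control wells lacked labelled fibronectin entirely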
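material = AH1F fibroblast monolayer depositing Alexa488-labelled fibronectin into matrix | amount = 10000 AH1F cells/well | buffer or medium = DMEM plus 2% serum, read in PBS | incubation = 1 h cell adhesion before compound, then overnight fibronectin incubation | detection = fluorescence at 485 nm excitation, 525 nm emission | evaluation = percent inhibition as loss of matrix-bound fibronectin fluorescence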
ARNT-TACC3 inh – disrupts binding between human ARNT and TACC3; 390,000 compounds, 0.66% hits; Q9Y6A5; AlphaScreen His-ARNT PAS-B/GST-TACC3 binding, luminescence; TACC3 fragment carries E629A point mutation; inhibition, % at 9.99 µM;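 active = mean inhibition of replicates at least 50% and at least half of replicates each reaching 50%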;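 note: 0% = complete ARNT plus TACC3 wells and 100% = ARNT alone without TACC3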
PDI inh – PDI (human) enzyme inhibition. 350,000 compounds, 0.052% hits. PDI insulin aggregation turbidity, A650, 90 min. P07237. AID 588391. inhibition, % at 10 µM;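 active = mean inhibition across replicates of 30% or more, whatever share of single replicates reach that level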
ERp5 block – inhibitors of human ERp5; inhibition, % at 9.99 µM; Q15084; 350,000 compounds, 0.05% hits; AID 651711; ERp5 insulin aggregation, absorbance 650 nm, 90 min;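 active = mean replicate inhibition above about 25%, with every replicate also reaching it, limit read from the data, passing the limit was not always enough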
Target sequence (Q15084 whole entry, looked up): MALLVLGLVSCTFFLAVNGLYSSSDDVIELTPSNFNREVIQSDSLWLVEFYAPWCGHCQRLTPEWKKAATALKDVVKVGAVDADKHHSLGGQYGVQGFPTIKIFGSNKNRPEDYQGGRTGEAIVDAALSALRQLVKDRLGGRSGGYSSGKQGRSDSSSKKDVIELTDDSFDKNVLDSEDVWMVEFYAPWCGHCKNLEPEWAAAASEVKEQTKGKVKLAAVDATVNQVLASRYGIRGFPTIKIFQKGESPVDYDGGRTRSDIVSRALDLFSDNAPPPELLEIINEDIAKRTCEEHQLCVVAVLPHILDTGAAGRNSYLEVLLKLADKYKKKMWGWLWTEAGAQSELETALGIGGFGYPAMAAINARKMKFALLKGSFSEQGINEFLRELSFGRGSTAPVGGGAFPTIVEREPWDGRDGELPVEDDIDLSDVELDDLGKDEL
Active calls of the source: *. Most compounds without a hit are left out; they make up all but 2.1% or so of the library.

How did Cc1ccc(S(=O)(=O)Nc2ccc3c(c2)CC(=O)N([C@H](C)CO)C[C@H](C)[C@H](CN(C)CC2CCCCC2)O3)cc1 do in these assays?
AF4-AF9 inh: 1.1; FGF22 binding: 0.1; ARNT-TACC3 inh: 3.8; ERp5 block: -4.1

How did COC(=O)c1c(N2C(=O)Nc3ccccc3N2O)sc(C)c1C do in these assays?
AF4-AF9 inh: -1.8; FGF22 binding: 43.2*; FN deposit inh: -2.8; ARNT-TACC3 inh: -4.8; PDI inh: -4.2; ERp5 block: -1.5

What do the screens show for `C[C@H]1CN([C@@H](C)CO)S(=O)(=O)c2ccc(C3=CCCC3)cc2O[C@@H]1CN(C)Cc1cccnc1`?
AF4-AF9 inh: -2.6; FGF22 binding: 0.0; FN deposit inh: 6.9; ARNT-TACC3 inh: 6.5; ERp5 block: 2.2

What do the screens show for `Cn1nc(C(=O)N2CCN(S(=O)(=O)c3ccc(Cl)cc3)CC2)c2ccccc2c1=O`?
AF4-AF9 inh: -7.9; FGF22 binding: -0.1; FN deposit inh: 14.1; ARNT-TACC3 inh: 0.8; PDI inh: 5.7; ERp5 block: -2.6

How did Cc1[nH]c2ccccc2c1/C=N\NC(=O)c1ccccc1Cl do in these assays?
AF4-AF9 inh: 0.8; FGF22 binding: 43.2*; FN deposit inh: -10.7; PDI inh: -1.6; ERp5 block: -2.5

What do the screens show for `N#CC1=C(N)N2C(=C(C#N)C1c1cccc(Br)c1)Nc1ccccc12` (centres undefined)?
AF4-AF9 inh: -2.0; FGF22 binding: 42.9*; FN deposit inh: 7.3; ARNT-TACC3 inh: -3.3; PDI inh: -2.1; ERp5 block: 0.6

Results for COc1ccc(OC)c(NC(=O)c2nc(S(=O)(=O)Cc3ccccc3)ncc2Cl)c1 ?
AF4-AF9 inh: 1.4; FGF22 binding: -0.4; FN deposit inh: 56.0*; ARNT-TACC3 inh: -10.1; PDI inh: -3.3; ERp5 block: -1.5

How did COc1ccc2c3c(n(C)c2c1)[C@@H](CO)N(C(=O)Nc1ccc(F)cc1)CC31CCN(Cc2ccccc2F)CC1 do in these assays?
AF4-AF9 inh: 5.9; FGF22 binding: 0.0; ERp5 block: -5.1

What do the screens show for `OCCC1CN(Cc2cnn(-c3ccccc3Cl)c2)CCN1Cc1ccsc1` (centres undefined)?
AF4-AF9 inh: 2.1; FGF22 binding: 48.7*; FN deposit inh: 6.4; ARNT-TACC3 inh: 1.9; PDI inh: 10.3; ERp5 block: 2.5

How did C[C@@H]1CCCCO[C@@H](CN(C)S(=O)(=O)c2cccs2)[C@H](C)CN([C@H](C)CO)C(=O)c2cc(NS(C)(=O)=O)ccc2O1 do in these assays?
AF4-AF9 inh: -10.6; FGF22 binding: 0.9; ARNT-TACC3 inh: 17.5; ERp5 block: -17.1

What do the screens show for `CCCNC(=O)N1CC2(CCN(C(C)=O)CC2)c2c(n(C)c3cc(OC)ccc23)[C@@H]1CO`?
AF4-AF9 inh: 2.7; FGF22 binding: 0.2; ERp5 block: 9.4

How did CCN1CCN(CCNC(=O)c2ccc(/C=C3/Sc4ccccc4N(Cc4cccc(Cl)c4)C3=O)cc2)CC1 do in these assays?
FGF22 binding: 0.2; FN deposit inh: -8.3; ARNT-TACC3 inh: 19.3; PDI inh: 8.6; ERp5 block: 1.1

What do the screens show for `Cc1ccc(NC2=C/C(=N/S(=O)(=O)c3cccs3)c3ccccc3C2=O)cc1C`?
AF4-AF9 inh: -4.2; FGF22 binding: 0.0; FN deposit inh: -7.8; ARNT-TACC3 inh: -2.8; PDI inh: -2.9; ERp5 block: 0.2

What do the screens show for `CO[C@@H]1CN(C)C(=O)c2cc(NC(=O)Nc3c(C)noc3C)ccc2OC[C@H](C)N(C)C[C@@H]1C`?
AF4-AF9 inh: -1.9; FGF22 binding: -0.1; FN deposit inh: -7.2; ARNT-TACC3 inh: 7.9; ERp5 block: -6.7

How did CC(C)C1C(c2ccccc2)N(C)C(c2ccccc2)CC1(O)c1ccccc1 (centres undefined) do in these assays?
AF4-AF9 inh: 5.6; FGF22 binding: -0.1; ARNT-TACC3 inh: -1.7; PDI inh: 7.9; ERp5 block: -4.4

Results for O=C(Nc1ccc(Cl)cc1Cl)N1CCN(c2ncccn2)CC1 ?
AF4-AF9 inh: -7.8; FGF22 binding: 43.3*; FN deposit inh: 2.8; ARNT-TACC3 inh: -0.9; PDI inh: 0.2; ERp5 block: 1.7

What do the screens show for `CCOc1ccc(C(C)C)cc1S(=O)(=O)N1CCOCC1`?
AF4-AF9 inh: -0.6; FGF22 binding: 43.3*; FN deposit inh: 7.9; PDI inh: 0.0; ERp5 block: -3.0

What do the screens show for `COCC(=O)N(C)C[C@H]1Oc2cc(C#CC(C)(C)O)ccc2S(=O)(=O)N([C@@H](C)CO)C[C@@H]1C`?
AF4-AF9 inh: -1.5; FGF22 binding: 0.0; ARNT-TACC3 inh: -10.6; ERp5 block: 47.2*

What do the screens show for `CN(C)S(=O)(=O)c1ccc2c(c1)nc(CCC(=O)NCC(=O)Nc1ccc(F)c(F)c1F)n2C`?
AF4-AF9 inh: -0.7; FGF22 binding: 43.5*; FN deposit inh: 5.4; PDI inh: -8.0; ERp5 block: 6.3

Results for COC(=O)c1c(NC(=O)CCCC(=O)O)sc(C)c1C ?
ARNT-TACC3 inh: 4.6; PDI inh: 1.5

Results for COc1ccc(C=NNC(=O)c2ccccc2NS(=O)(=O)c2cccs2)cc1O ?
AF4-AF9 inh: 0.8; FGF22 binding: -0.1; FN deposit inh: -8.2; ARNT-TACC3 inh: 3.8; PDI inh: -8.5; ERp5 block: -7.2

How did C[n+]1c(-c2ccccc2)cc2c(=Cc3ccccc3)c3ccccc3n21 do in these assays?
AF4-AF9 inh: 28.5*; FGF22 binding: -0.6; FN deposit inh: 1.7; ARNT-TACC3 inh: 23.5; PDI inh: 7.6; ERp5 block: -4.9

Results for Cc1cc([N+](=O)[O-])nn1CC(=O)N/N=C/c1ccccc1O ?
FGF22 binding: 0.3; FN deposit inh: 12.9; ARNT-TACC3 inh: 67.6*; PDI inh: -0.2; ERp5 block: -0.3

How did C[C@@H]1O[C@@H](OC[C@H]2O[C@@H](Oc3c(-c4ccc(O)c(O)c4)oc4cc(O)cc(O)c4c3=O)[C@H](O)[C@@H](O)[C@@H]2O)[C@H](O)[C@H](O)[C@H]1O do in these assays?
AF4-AF9 inh: -1.5; FGF22 binding: -0.2; FN deposit inh: 2.5; ARNT-TACC3 inh: 0.7; PDI inh: 58.1*; ERp5 block: 1.4

How did O=S(=O)(c1ccccc1F)N1CC[C@@H]2[C@@H](CO)Nc3ccc(-c4ccc(F)cc4)cc3[C@@H]21 do in these assays?
FN deposit inh: 1.1; ARNT-TACC3 inh: -12.1; ERp5 block: 6.8

How did COc1cccc(NC(=O)N(C)C[C@@H]2Oc3ncc(C#Cc4ccc(F)cc4)cc3C(=O)N([C@H](C)CO)C[C@@H]2C)c1 do in these assays?
AF4-AF9 inh: -0.6; FGF22 binding: -0.1; FN deposit inh: 11.7; ARNT-TACC3 inh: -8.2; ERp5 block: -2.4

Results for Fc1ccccc1C1c2[nH]c3ccccc3c2CCN1Cc1cccn1-c1ncccn1 (centres undefined) ?
AF4-AF9 inh: 26.7*; FGF22 binding: 0.1; FN deposit inh: 2.0; ARNT-TACC3 inh: 16.2; PDI inh: 4.3; ERp5 block: -0.2
